The first assay relates to L1210. As to the kind of experiment: Antiproliferative activity against mouse L1210 cells after 2 days by Coulter counter method. In kind it is functional, cell-based. The conditions noted are these: L1210, 48 h. In outline:
(§1)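 Cells suspended at 300,000–500,000 cells/mL; 100 μL suspension added to 100 μL of compound dilutions. Incubated at 37 °C for 2 days (L1210, FM3A), 3 days (CEM) or 4 days (HeLa), then counted by Coulter counter. IC50 is the concentration giving 50% inhibition of proliferation. Values are mean ± SD of two to three independent experiments.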
`COC(=O)c1sc(-c2cc(OC)c(OC)c(OC)c2)cc1Nc1cc(OC)c(OC)c(OC)c1`: the half-maximal inhibitory concentration (IC50) is > 250 µM.

Compound `CCOC(=O)c1sc(-c2ccccc2)cc1Nc1cc(OC)c(OC)c(OC)c1` registered an IC50 of 1.1 µM.

`COC(=O)c1sc(-c2ccc(OC)cc2)cc1Nc1cc(OC)c(OC)c(OC)c1` yielded an IC50 of 0.27 µM.

As to `CCOC(=O)c1sc(-c2ccc(C)cc2)cc1Nc1cc(OC)c(OC)c(OC)c1`, the midpoint of inhibition, the IC50, lay at 0.82 µM.

`CCOC(=O)c1sc(-c2ccc(Cl)cc2)cc1Nc1cc(OC)c(OC)c(OC)c1` returned an IC50 of 6 µM.

The compound `CCOC(=O)c1sc(-c2ccc(OC)cc2)cc1Nc1cc(OC)c(OC)c(OC)c1` had an IC50 of 1.2 µM.

Regarding `CCOc1ccc(-c2cc(Nc3cc(OC)c(OC)c(OC)c3)c(C(=O)OC)s2)cc1`, the IC50 turned out to be 6.3 µM.

`COC(=O)c1sc(-c2ccc(F)cc2)cc1Nc1cc(OC)c(OC)c(OC)c1` yielded an IC50 of 0.56 µM.

`COC(=O)c1sc(-c2ccc(Cl)cc2)cc1Nc1cc(OC)c(OC)c(OC)c1` showed a half-inhibitory concentration (IC50) of 1.1 µM.

The test system of a further assay is FM3A. The experiment in a line: Antiproliferative activity against mouse FM3A cells after 2 days by Coulter counter method. It is filed as functional, cell-based. The conditions noted are these: 48 h. In outline:
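Cells suspended at 300,000–500,000 cells/mL; 100 μL suspension added to 100 μL of compound dilutions. Incubated at 37 °C for 2 days (L1210, FM3A), 3 days (CEM) or 4 days (HeLa), then counted by Coulter counter. Values are mean ± SD of two to three independent experiments.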
As for `COC(=O)c1sc(-c2cc(OC)c(OC)c(OC)c2)cc1Nc1cc(OC)c(OC)c(OC)c1`, the IC50 was > 250 µM.

As to `CCOC(=O)c1sc(-c2ccccc2)cc1Nc1cc(OC)c(OC)c(OC)c1`, half-maximal inhibition (IC50) required 0.98 µM.

With `COC(=O)c1sc(-c2ccc(OC)cc2)cc1Nc1cc(OC)c(OC)c(OC)c1`, the 50% inhibitory concentration (IC50) came out at 0.25 µM.

`CCOC(=O)c1sc(-c2ccc(C)cc2)cc1Nc1cc(OC)c(OC)c(OC)c1` displayed an IC50 of 0.82 µM.

As for `CCOC(=O)c1sc(-c2ccc(Cl)cc2)cc1Nc1cc(OC)c(OC)c(OC)c1`, the IC50 turned out to be 5.1 µM.

In the case of `CCOC(=O)c1sc(-c2ccc(OC)cc2)cc1Nc1cc(OC)c(OC)c(OC)c1`, half-maximal inhibition (IC50) required 1.2 µM.

Compound `CCOc1ccc(-c2cc(Nc3cc(OC)c(OC)c(OC)c3)c(C(=O)OC)s2)cc1` gave an IC50 of 5.7 µM.

As to `COC(=O)c1sc(-c2ccc(F)cc2)cc1Nc1cc(OC)c(OC)c(OC)c1`, the midpoint of inhibition, the IC50, lay at 0.72 µM.

The compound `COC(=O)c1sc(-c2ccc(Cl)cc2)cc1Nc1cc(OC)c(OC)c(OC)c1` displayed a concentration for half-maximal inhibition (IC50) of 0.88 µM.

The subject of a further assay is CCRF-CEM. The experiment in a line: Antiproliferative activity against human CEM cells after 3 days by Coulter counter method. It is filed as functional, cell-based. The conditions noted are these: 72 h. In outline:
as §1
Take `COC(=O)c1sc(-c2cc(OC)c(OC)c(OC)c2)cc1Nc1cc(OC)c(OC)c(OC)c1`: the IC50 is > 250 µM.

Compound `CCOC(=O)c1sc(-c2ccccc2)cc1Nc1cc(OC)c(OC)c(OC)c1` came in with an IC50 of 0.93 µM.

In turn, `COC(=O)c1sc(-c2ccc(OC)cc2)cc1Nc1cc(OC)c(OC)c(OC)c1` showed an IC50 of 0.23 µM.

In the case of `CCOC(=O)c1sc(-c2ccc(C)cc2)cc1Nc1cc(OC)c(OC)c(OC)c1`, the IC50 worked out at 0.76 µM.

Regarding `CCOC(=O)c1sc(-c2ccc(Cl)cc2)cc1Nc1cc(OC)c(OC)c(OC)c1`, the IC50 amounted to 4.6 µM.

For the compound `CCOC(=O)c1sc(-c2ccc(OC)cc2)cc1Nc1cc(OC)c(OC)c(OC)c1`, the half-inhibitory concentration (IC50) was 1.1 µM.

`CCOc1ccc(-c2cc(Nc3cc(OC)c(OC)c(OC)c3)c(C(=O)OC)s2)cc1` came in with a half-maximal inhibitory concentration (IC50) of 5.4 µM.

For `COC(=O)c1sc(-c2ccc(F)cc2)cc1Nc1cc(OC)c(OC)c(OC)c1`, the IC50 was determined as 0.53 µM.

With `COC(=O)c1sc(-c2ccc(Cl)cc2)cc1Nc1cc(OC)c(OC)c(OC)c1`, the half-inhibitory concentration (IC50) was determined as 0.87 µM.

The next assay concerns HeLa. As to the kind of experiment: Antiproliferative activity against human HeLa cells after 4 days by Coulter counter method. In kind it is functional, cell-based. Particulars: 96 h. In outline: as §1
`COC(=O)c1sc(-c2cc(OC)c(OC)c(OC)c2)cc1Nc1cc(OC)c(OC)c(OC)c1` displayed an IC50 of 162 µM.

On to `CCOC(=O)c1sc(-c2ccccc2)cc1Nc1cc(OC)c(OC)c(OC)c1`, for which 1.4 µM corresponded to half-maximal inhibition (IC50).

The compound `COC(=O)c1sc(-c2ccc(OC)cc2)cc1Nc1cc(OC)c(OC)c(OC)c1` showed an IC50 of 0.84 µM.

As for `CCOC(=O)c1sc(-c2ccc(C)cc2)cc1Nc1cc(OC)c(OC)c(OC)c1`, the IC50 was determined as 0.78 µM.

Regarding `CCOC(=O)c1sc(-c2ccc(Cl)cc2)cc1Nc1cc(OC)c(OC)c(OC)c1`, 9.8 µM corresponded to half-maximal inhibition (IC50).

As for `CCOC(=O)c1sc(-c2ccc(OC)cc2)cc1Nc1cc(OC)c(OC)c(OC)c1`, inhibition was half-maximal at 2.3 µM (IC50).

For `CCOc1ccc(-c2cc(Nc3cc(OC)c(OC)c(OC)c3)c(C(=O)OC)s2)cc1`, the IC50 worked out at 4.4 µM.

For `COC(=O)c1sc(-c2ccc(F)cc2)cc1Nc1cc(OC)c(OC)c(OC)c1`, the midpoint of inhibition, the IC50, lay at 0.88 µM.

In turn, `COC(=O)c1sc(-c2ccc(Cl)cc2)cc1Nc1cc(OC)c(OC)c(OC)c1` came in with a concentration for half-maximal inhibition (IC50) of 0.87 µM.

System in the next assay: not listed separately
As to the kind of experiment: Inhibition of bovine brain tubulin polymerization in presence of GTP by spectrophotometric analysis. Further details: species or system Bos taurus.
Conditions: not given
In outline: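 0.4 mM GTP added, mixtures rewarmed to 30 °C in cuvettes and turbidity followed at 350 nm.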
As for `COC(=O)c1sc(-c2ccc(OC)cc2)cc1Nc1cc(OC)c(OC)c(OC)c1`, the IC50 was determined as 2 µM.

On to `COC(=O)c1sc(-c2ccc(F)cc2)cc1Nc1cc(OC)c(OC)c(OC)c1`, for which the half-inhibitory concentration (IC50) came to 2.2 µM.

Another assay is filed under the species Bos taurus. As to the kind of experiment: Inhibition of [3H]colchicine binding to bovine brain tubulin at 5 uM relative to control.
Conditions: not given
In outline: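 Reaction mixtures held 1 μM tubulin, 5 μM [3H]colchicine and 5 μM test compound. Inhibition of radiolabelled colchicine binding was measured by a previously described method.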
With `COC(=O)c1sc(-c2ccc(OC)cc2)cc1Nc1cc(OC)c(OC)c(OC)c1`, the inhibition came out at 46%.

With `COC(=O)c1sc(-c2ccc(F)cc2)cc1Nc1cc(OC)c(OC)c(OC)c1`, the inhibition is 41%.
